ChEMBL document CHEMBL1123218, “Synthesis and inhibitory activity on carbonic anhydrase of some new sulpiride analogues studied by means of a new method” (J Med Chem, 1986)
Active and inactive are the calls of the source. The rule behind the calls is not given here.

How the values were obtained:
Format in all cases: protein assay
[1] = molecular target: T1, Carbonic anhydrase (Bos taurus) (UniProt P00921+Q95323+P18915+Q3SZX4); test: Evaluated for the inhibition of carbonic anhydrase enzyme at 0.2 g/L concentration
Summary of the method: (§1)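 Potentiometric CO2-evolution assay tracked with a pCO2 electrode, 25 ± 0.1 °C, constant stirring, pH 7.0 (0.1 M phosphate buffer), 60 min. NaHCO3 aliquots (0.1 and 5.0 mL) were added to 30 mL buffer at min 2 and 14. CA solution (1.0 mL) was added just before the second bicarbonate addition. Inhibitor was present in the buffer from the assay start.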

[2] = molecular target: T1, Carbonic anhydrase (Bos taurus); test: Compound was evaluated for the inhibition of carbonic anhydrase enzyme at 0.2 g/L concentration; a=No inhibition detected; summary of the method: as §1
[3] = molecular target: T1, Carbonic anhydrase (Bos taurus); test: Compound was evaluated for the inhibition of carbonic anhydrase enzyme at 0.5 g/L concentration; a=No inhibition detected; summary of the method: as §1
[4] = molecular target: T1, Carbonic anhydrase (Bos taurus); test: Compound was evaluated for the inhibition of carbonic anhydrase enzyme at 1.0 g/L concentration; a=No inhibition detected; summary of the method: as §1
[5] = molecular target: T1, Carbonic anhydrase (Bos taurus); test: Compound was evaluated for the inhibition of carbonic anhydrase enzyme at 1.5 g/L concentration; a=No inhibition detected; summary of the method: as §1
[6] = molecular target: T1, Carbonic anhydrase (Bos taurus); test: Compound was evaluated for the inhibition of carbonic anhydrase enzyme at 2.0 g/L concentration; a=No inhibition detected; summary of the method: as §1

Row | SMILES | inhibition [1] [%] | other results
1 | COc1ccc(S(N)(=O)=O)cc1C(=O)N1CCN(CC(C)C)CC1 | 36.4 | –
2 | C=CCN1CCN(C(=O)c2cc(S(N)(=O)=O)ccc2OC)CC1 | 36.4 | –
3 | COc1ccc(CN2CCN(C(=O)c3cc(S(N)(=O)=O)ccc3OC)CC2)cc1 | 63.6 | –
4 | COc1ccc(S(N)(=O)=O)cc1C(=O)N1CCN(Cc2ccc(S(N)(=O)=O)cc2)CC1 | 70.5 | –
5 | COc1ccc(S(N)(=O)=O)cc1C(=O)N1CCN(CC(=O)N2CCCC2)CC1 | 45.5 | –
6 | COc1ccc(S(N)(=O)=O)cc1C(=O)N1CCN(Cc2ccccc2)CC1 | 58.3 | –
7 | COc1ccc(S(N)(=O)=O)cc1C(=O)NCCN1CCCCC1 | 39.4 | –
8 | COc1ccc(S(N)(=O)=O)cc1C(=O)N1CCN(Cc2cc(OC)c(OC)c(OC)c2)CC1 | 61.4 | –
9 | COc1ccc(S(N)(=O)=O)cc1C(=O)N1CCNCC1 | 30.3 | –
10 | COc1ccc(S(N)(=O)=O)cc1C(=O)N1CCN(CC2CCCCC2)CC1 | 51.5 | –
11 | COc1ccc(S(N)(=O)=O)cc1C(=O)N1CCN(CC(=O)NC(C)C)CC1 | 54.6 | –
12 | CCN1CCC[C@H]1CNC(=O)c1c(OC)c(Br)cc(Br)c1OC | – | inhibition [2]: No inhibition; inhibition [3]: No inhibition; inhibition [4]: No inhibition; inhibition [5]: No inhibition; inhibition [6]: No inhibition
13 | COc1cccc(CN2CCN(C(=O)c3cc(S(N)(=O)=O)ccc3OC)CC2)c1 | 66.7 | –
14 | COc1ccc(S(N)(=O)=O)cc1C(=O)NCCCN1CCOCC1 | 45.5 | –
15 | CC[C@H](C)COc1ccc(S(N)(=O)=O)cc1C(=O)NC[C@@H]1CCCN1CC | 42.4 | –
16 | NS(=O)(=O)c1nc(C(=O)N2CCN(Cc3ccccc3)CC2)c[nH]1 | 68.9 | –
17 | CC[C@H](C)COc1ccc(S(N)(=O)=O)cc1C(=O)NC[C@H]1CCCN1CC | 41.7 | –
18 | CCN1CCCC1CN(C)C(=O)c1cc(S(N)(=O)=O)ccc1OC (stereo not given) | 39.4 | –
19 | COc1ccc(S(N)(=O)=O)cc1C(=O)N1CCN2CCCC2C1 (stereo not given) | 46.2 | –
20 | CCC(C)CN1CCN(C(=O)c2cc(S(N)(=O)=O)ccc2OC)CC1 (stereo not given) | 46.2 | –
21 | COc1ccc(S(N)(=O)=O)cc1CN1CCN(Cc2ccccc2)CC1 | 37.9 | –
22 | CCN1CCCC1CNC(=O)c1cc(S(=O)(=O)CC)ccc1OC (stereo not given) | – | inhibition [2]: inactive; inhibition [3]: inactive; inhibition [4]: inactive; inhibition [5]: inactive; inhibition [6]: inactive
